A short description of assay [1]: In vitro reversibility ratio in U937 cells. Type of assay: functional, U-937. In outline: (§1)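 Human histiocytic lymphoma U937 cells, read by flow cytometry. Scores whether a complete mitotic block is maintained 10 h after drug washout.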
Assay [2] has as its system P388. The assay is described as follows: Fold resistance calculated as the inhibition concentration ratio between retrovirally transformed murine P388/VMDRC.04 and parental P388 cells. The class given is functional. In a few lines:
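Readout of P-glycoprotein (PgP) susceptibility: IC50 in the retrovirally transformed P388/VMDRC.04 line divided by IC50 in parental P388 cells, giving fold resistance.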

Assay [3] concerns U-937. As to the kind of experiment: In vitro inhibitory concentration required to inhibit the growth of U937 cells was determined at 0 hr by mitotic block reversibility assay. The class given is functional. The note with it: Homo sapiens, U-937, 0 h.
Assay [4] relates to U-937. The assay is described as follows: In vitro inhibitory concentration required to inhibit the growth of U937 cells was determined at 10 hr by mitotic block reversibility assay. The class given is functional. The note with it: Homo sapiens, U-937, 10 h. In outline: as §1
For assay [5], the system named is DLD-1. As to the kind of experiment: In vitro inhibitory concentration required to inhibit the growth of DLD-1 cells under continuous exposure conditions for 3-4 days. The class given is functional, cell-based. The conditions noted are these: Homo sapiens. In a few lines: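 Human colon cancer DLD-1 cells grown under continuous drug exposure for 3–4 days. Growth inhibition measured and IC50 reported ± SEM, n = number of experiments.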

With `C=C1C[C@@H]2CC[C@@]34C[C@@H]5O[C@@H]6C(O[C@H]7CC[C@H](CC(=O)C[C@@H]8[C@@H](OC)[C@@H](C[C@H](O)CC#N)O[C@H]8C[C@H]8O[C@@H](CC[C@@H]1O2)C[C@@H](C)C8=C)O[C@@H]7[C@@H]6O3)[C@H]5O4`, the Reversibility ratio in assay [1] came to 15. Moreover, the FR in assay [2] is recorded as 7. Further, the results for the 99% effect concentration (IC99) in assay [3] and in assay [4] were 0.002 µM and 0.03 µM, respectively. In assay [5], the midpoint of inhibition, the IC50, lay at 490 pM.
In the same order, the values of `C=C1C[C@@H]2CC[C@@]34C[C@@H]5O[C@@H]6C(O[C@H]7CC[C@H](CC(=O)C[C@@H]8[C@@H](OC)[C@@H](CCO)O[C@H]8C[C@H]8O[C@@H](CC[C@@H]1O2)C[C@@H](C)C8=C)O[C@@H]7[C@@H]6O3)[C@H]5O4` are 33, 8.5, 0.003 µM, 0.1 µM and 660 pM.
In the same order, the values of `C=C1C[C@@H]2CC[C@@]34C[C@@H]5O[C@@H]6C(O[C@H]7CC[C@H](CC(=O)C[C@@H]8[C@@H](OC)[C@@H](CC(=O)CO)O[C@H]8C[C@H]8O[C@@H](CC[C@@H]1O2)C[C@@H](C)C8=C)O[C@@H]7[C@@H]6O3)[C@H]5O4` are 10, 3.7, 0.003 µM, 0.03 µM and 1100 pM.
Regarding `C=C1C[C@@H]2CC[C@@]34C[C@@H]5O[C@@H]6C(O[C@H]7CC[C@H](CC(=O)C[C@@H]8[C@@H](OC)[C@@H](C[C@H](O)CN(C)C)O[C@H]8C[C@H]8O[C@@H](CC[C@@H]1O2)C[C@@H](C)C8=C)O[C@@H]7[C@@H]6O3)[C@H]5O4`, the Reversibility ratio in assay [1] is given as 10. The FR in assay [2] is on record as 22. Also, the IC99 in assay [3] was 0.001 µM; in assay [4], 0.01 µM. The compound further returned an IC50 in assay [5] of 1200 pM.
As to `C=C1C[C@@H]2CC[C@@]34C[C@@H]5O[C@@H]6C(O[C@H]7CC[C@H](CC(=O)C[C@@H]8[C@@H](OC)[C@@H](C[C@H](O)CN9CCCCC9)O[C@H]8C[C@H]8O[C@@H](CC[C@@H]1O2)C[C@@H](C)C8=C)O[C@@H]7[C@@H]6O3)[C@H]5O4`, the Reversibility ratio in assay [1] was determined as 10. For the same compound, the FR in assay [2] is reported as 17. The concentration for an effect of 99% (IC99) in assay [3] was determined as 0.001 µM; in assay [4] it was 0.01 µM. Besides, the concentration for half-maximal inhibition (IC50) in assay [5] is 470 pM.
In the case of `C=C1C[C@@H]2CC[C@@]34C[C@@H]5O[C@@H]6C(O[C@H]7CC[C@H](CC(=O)C[C@@H]8[C@@H](OC)[C@@H](C[C@H](O)COC(=O)Nc9ccc(Cl)cc9)O[C@H]8C[C@H]8O[C@@H](CC[C@@H]1O2)C[C@@H](C)C8=C)O[C@@H]7[C@@H]6O3)[C@H]5O4`, the Reversibility ratio in assay [1] is given as 22. Moreover, in assay [2], the FR is reported as 8.6. Further, the values for the IC99 in assay [3] and in assay [4] were 0.003 µM and 0.065 µM, respectively. The compound also yielded an IC50 in assay [5] of 1300 pM.
In the same order, the values of `C=C1C[C@@H]2CC[C@@]34C[C@@H]5O[C@@H]6C(O[C@H]7CC[C@H](CC(=O)C[C@@H]8[C@@H](OC)[C@@H](C[C@H](O)CN=[N+]=[N-])O[C@H]8C[C@H]8O[C@@H](CC[C@@H]1O2)C[C@@H](C)C8=C)O[C@@H]7[C@@H]6O3)[C@H]5O4` are 10, 1.9, 0.003 µM, 0.03 µM and 530 pM.
In the same order, the values of `C=C1C[C@@H]2CC[C@@]34C[C@@H]5O[C@@H]6C(O[C@H]7CC[C@H](CC(=O)C[C@@H]8[C@@H](OC)[C@@H](C[C@H](O)COS(C)(=O)=O)O[C@H]8C[C@H]8O[C@@H](CC[C@@H]1O2)C[C@@H](C)C8=C)O[C@@H]7[C@@H]6O3)[C@H]5O4` are 10, 3, 0.003 µM, 0.03 µM and 800 pM.
In the same order, the values of `C=C1C[C@@H]2CC[C@@]34C[C@@H]5O[C@@H]6C(O[C@H]7CC[C@H](CC(=O)C[C@@H]8[C@@H](OC)[C@@H](C[C@H](O)CS(=O)(=O)c9ccc(OC)cc9)O[C@H]8C[C@H]8O[C@@H](CC[C@@H]1O2)C[C@@H](C)C8=C)O[C@@H]7[C@@H]6O3)[C@H]5O4` are 10, 3.4, 0.003 µM, 0.03 µM and 740 pM.
